# From PubChem
# Only some compounds are listed: those with a hit (about 2.9% of all), similar ones and a draw of the others.
# NALP1 inh: inhibitors of NALP1 inflammasome in yeast; S. cerevisiae NALP1/ASC/caspase-1 growth, X-gal OD620, 72 h; inhibition, % at 10 µM; 280,000 compounds, 0.61% hits; AID 2071; in the data active = inhibition mostly above about 24%, no sharp cut-off; inactive = mostly below about 32%
# IMP-1 inh: blocks Pseudomonas aeruginosa IMP-1 metallo-beta-lactamase | 290,000 compounds, 0.45% hits | inhibition, % at 5.6 µM | purified IMP-1, nitrocefin hydrolysis, epi-absorbance fluorescence;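 active = inhibition above the mean plus 3 SD of all compounds in the same screening run, cut at about 4.5% in these data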;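 also: 0% = IMP-1 with DMSO and 100% = DMSO wells lacking enzyme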
#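 Test system: recombinant IMP-1 enzyme, purified / Medium: HEPES buffer pH 7.1 with ZnSO4 and Brij 35 / Doses: single dose, 5.6 µM / Times: 25 °C, 15 min preincubation, 25 min reaction / Detection: Epi-absorbance via hydrolysed-nitrocefin quenching of white-plate fluorescence, 480/530 nm, EDTA stop / Evaluation: percent inhibition from optical density relative to buffer-blank wells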
# PolyA inh: yeast polyadenylation inhibition | activity score, % at 12 µM | S. cerevisiae SKY197-pL101 polyadenylation reporter, beta-gal luminescence; efflux-impaired pdr1/pdr3 knockout yeast; score 100 = 6 SD above DMSO | 300,000 compounds, 0.02% hits | AID 1875;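 active = lowest replicate activity score at least 50, where 100 means six control SD above control mean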;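 also: yeast exposed to compound for 9 h at 30 °C; higher score means more reporter readthrough which indicates perturbed polyadenylation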
# VIM-2 inh: inhibitors of Pseudomonas aeruginosa VIM-2 metallo-beta-lactamase | inhibition, % at 5.6 µM | 290,000 compounds, 0.89% hits | purified VIM-2, nitrocefin hydrolysis, epi-absorbance fluorescence;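 active = inhibition above the mean of all tested compounds plus 3 SD, cutoff set per screening run, cut at about 7.5% in these data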;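 also: red hydrolysis product quenches plate fluorescence so inhibitors raise well fluorescence; 0% = enzyme with DMSO and 100% = DMSO without enzyme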
# Mot1-301 SUMO: SUMOylation pathway inhibition by Mot1-301 growth rescue | AID 2716 | growth rescue, % at 18.8 µM | 320,000 compounds, 1% hits | S. cerevisiae Mot1-301 growth rescue, ATP luminescence, 38.5C; percent above DMSO median, 100 means doubled;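 active = every valid replicate shows activation above 250% relative to neutral control wells; inactive = the rest, any valid replicate at or below 250%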;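 also: OY570 slx delta 5 strain wells were the positive control but not used for scaling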
# NALP3 yeast inh: NALP3 inhibition in yeast; Yeast reconstituted NLRP3/ASC/caspase-1, beta-gal luminescence, 24 h; 330,000 compounds, 0.39% hits; inhibition, % at 10 µM; AID 2825;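 active = inhibition of 50% or more; inactive = inhibition below 50%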;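 also: plate controls were induced DMSO wells for no effect and uninduced yeast grown without galactose for full effect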
# Active calls of the source: *; i = inactive; ? = inconclusive; / = not tested or not shown; + = active, no number.
SMILES,NALP1 inh,IMP-1 inh,PolyA inh,VIM-2 inh,Mot1-301 SUMO,NALP3 yeast inh
Oc1ccc(-c2ccccc2)cc1CN1CCCCCC1,14,0,-1,-3,341*,8
COc1ccccc1CNC(=O)CCN=C1NS(=O)(=O)c2ccccc21,/,/,/,/,-4,9
COc1ccc2c(c1)c1nnc(SCC(=O)N3C(C)CCCC3C)nc1n2C (stereo not drawn),1,-1,-15,0,-9,14
Cc1noc(C)c1S(=O)(=O)N1CCC(C(=O)NC2CCN(Cc3ccccc3)CC2)CC1,39*,-3,-15,-5,-2,3
N#C/C(=C\Nc1ccc2c(c1)OCCO2)c1nc(-c2ccccc2)cs1,/,0,-1,-2,5,-6
Cc1c(OCC(=O)N[C@@H](Cc2ccccc2)C(=O)O)ccc2c1oc(=O)c1ccccc12,-3,-3,-1,12*,-9,3
C/C(N)=C(/C#N)C(=O)CSc1nnc(Nc2cccc(C)c2C)s1,-8,-3,-11,-3,41,12
N#CCCn1nc(Cc2cccc3ccccc23)c(C#N)c1N,/,/,6,/,331*,22
CN(C)CC(C)(C)CNS(=O)(=O)c1ccc(OC(F)(F)F)cc1,4,0,-11,-1,3,-4
COc1ccc(S(=O)(=O)NCCOc2ccccc2)cc1C,50*,-2,-9,-2,8,9
C=CCN1C(=O)/C(=C\c2ccc(OC(=O)c3ccco3)c(OC)c2)SC1=S,30*,-2,-10,-2,3,-7
OCCN1CCN(c2nc(-c3ccccc3)c3cc(Br)ccc3n2)CC1,31,-1,19,8.0*,-2,34
O=C(OCCOCCN=C1NS(=O)(=O)c2ccccc21)c1ccc(F)cc1,11,-2,-12,0,12,-1
COc1ccc(-c2oc3c(OC)c(OC)c(OC)c(O)c3c(=O)c2OC)cc1OC,-9,-1,-6,0,+,17
O=C1CN(C(=O)COC(=O)CNS(=O)(=O)/C=C/c2ccccc2)c2ccccc2N1,34*,-3,11,-4,-12,12
COc1ccc2cc(C(=O)C3CCCN(C(=O)c4cnn(C(C)C)c4)C3)ccc2c1 (stereo not drawn),14,-3,7,-4,11,21
CCOC(=O)c1cc(-c2c(Cl)cccc2Cl)no1,26,-3,-2,-2,15,0
Cc1ccc(CNC(=O)C2CCCN(c3nc4ccccc4o3)C2)cc1 (stereo not drawn),30,-1,-4,0,-15,21
CC(=O)OCCNc1cc(N2CCN(C)CC2)c2noc3c2c1C(=O)c1ccccc1-3,-34,-1,/,8.2*,/,/
COCCn1c(C)cc(C(=O)CSc2nncn2-c2ccccc2)c1C,1,5.0*,-5,2,-17,0
CCOC(=O)/C=C/C(=O)Nc1cccc([N+](=O)[O-])c1,81*,0,0,-4,16,2
COc1ccc2c(c1)c(/C=C/c1cc[n+](C)cc1)cn2C,-31,-1,-13,9.7*,7,16
Cc1cccc(-n2c(-c3ccco3)n[nH]c2=S)c1,6,-1,-7,19*,-8,1
Clc1ccc(OCCOCCN2CCc3ccccc3C2)c(Cl)c1,56*,0,-9,1,5,33
CCOc1cccc(C(=O)N/N=C/c2coc3ccccc3c2=O)c1,6,5.5*,-6,-5,0,6
SMILES,NALP1 inh,IMP-1 inh,PolyA inh,VIM-2 inh,Mot1-301 SUMO,NALP3 yeast inh
CC(C)c1ccc(NC(=O)C2CCCCC2C(=O)O)cc1 (stereo not drawn),14,0,10,1,+,2
CC(=O)c1ccc(OCC(O)CN2CCN(Cc3ccccc3)CC2)cc1 (stereo not drawn),41*,-3,14,-3,12,9
C[C@H](NC(=O)c1ccccc1Cl)C(=O)OC(C(=O)Nc1cc(C(F)(F)F)ccc1Cl)c1ccccc1 (stereo partly drawn),35*,-5,-4,-1,110,7
CC(C)NC(=O)c1nn2c(C(F)(F)F)cc(-c3ccco3)nc2c1Cl,-15,-3,4,-1,-3,7
CCN1CCN(C(=O)Cn2ncc3c2-c2ccccc2OC3)CC1,0,-2,1,0,-13,14
O=C(NCC(=O)N1CCN(C(=O)c2ccco2)CC1)c1ccc(Br)cc1,23,-2,4,-2,9,12
COC(=O)C(C)Sc1nc2c(c(=O)n(C)c(=O)n2C)n1CCC(C)C (stereo not drawn),30,-3,?,-2,961*,5
